Source: PubChem BioAssay
LEDGF integ inh: blocks HIV-1 LEDGF/p75-dependent DNA integration; TR-FRET IN-LEDGF/p75 DNA integration, Eu/Cy5; inhibition, % at 3.7 µM; 370,000 tested, 0.64% active; AID 743269;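 active = inhibition above the screen-wide mean plus 3 SD, cut at about 13% in these data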;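 also: signal is the Cy5 over europium emission ratio at 671 and 618 nm; 0% = plate median of compound wells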
TDP2 absorb: blocks human TDP2 phosphodiesterase activity. O95551. recombinant TDP2, T5PNP hydrolysis, p-nitrophenol absorbance 415 nm. inhibition, % at 12.8 µM. 370,000 tested, 0.34% active;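 active = inhibition above the mean of all tested compounds plus 3 SD, set per campaign, cut at about 25% in these data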;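 also: 0% = DMSO with enzyme and 100% = buffer with substrate but no TDP2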
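System – recombinant human TDP2 · Quantity – TDP2 enzyme at 120 nM final · Doses – single concentration, 12.8 µM nominal, with 1% DMSO · Incubation – 2 h at 37 °C · Measured by – epi absorbance of p-nitrophenol freed from T5PNP by hydrolysis · Read-out – % inhibition relative to enzyme-containing and enzyme-free wells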
SIAE primary: inhibitors of human sialic acid acetylesterase SIAE; SIAE FP-Rh probe binding, fluorescence polarization; 370,000 tested, 0.69% active; Q9HAT2; inhibition, % at 9.66 µM;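 active = inhibition above a cutoff: mean of compounds within the control limits plus 3 SD of those, cut at about 17% in these data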;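 also: 0% = plate median of compound wells and 100% = probe without SIAE protein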
Target sequence (Q9HAT2 whole entry, looked up): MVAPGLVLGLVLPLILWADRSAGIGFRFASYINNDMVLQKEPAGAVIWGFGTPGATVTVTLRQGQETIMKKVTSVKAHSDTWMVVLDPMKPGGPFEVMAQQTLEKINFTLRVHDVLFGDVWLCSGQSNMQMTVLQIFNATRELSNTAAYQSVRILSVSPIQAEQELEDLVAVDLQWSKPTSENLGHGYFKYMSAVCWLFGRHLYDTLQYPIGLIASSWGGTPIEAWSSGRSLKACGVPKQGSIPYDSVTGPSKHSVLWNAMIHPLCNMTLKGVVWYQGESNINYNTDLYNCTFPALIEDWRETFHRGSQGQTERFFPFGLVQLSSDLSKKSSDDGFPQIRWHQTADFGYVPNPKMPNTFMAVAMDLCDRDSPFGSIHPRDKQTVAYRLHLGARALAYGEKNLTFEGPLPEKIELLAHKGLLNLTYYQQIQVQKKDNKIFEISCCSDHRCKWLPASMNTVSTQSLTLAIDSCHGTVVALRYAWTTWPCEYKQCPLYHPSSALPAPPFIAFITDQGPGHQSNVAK
MBD2 inh: MBD2-methylated oligo binding inhibition. TR-FRET, MBD2 binding to methylated oligonucleotide. inhibition, % at 4.4 µM. AID 686964. Q9UBB5. 370,000 tested, 0.31% active; in the data active = inhibition above about 13%
UHRF1 binding: UHRF1 methyl-DNA binding inhibition. Q96T88. UHRF1 binding to methylated oligo, TR-FRET. inhibition, % at 4.4 µM. 370,000 tested, 0.75% active; in the data active = inhibition above about 21%;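 also: UHRF1 SRA domain binding a hemimethylated CpG hairpin DNA probe; 0% = median of test compound wells and 100% = reference inhibitor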
PRMT1 inh: PRMT1 (human) inhibition, primary screen; Q99873; recombinant PRMT1, activity-based probe fluorescence polarization; inhibition, % at 2.79 µM; 370,000 tested, 1.3% active;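 active = inhibition above about 21% made by adding two undisclosed values, limit read from the data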
PRMT1 inh conf: PRMT1 (human) inhibition, FP confirmation; shares compounds with PRMT1 inh; recombinant His-PRMT1, activity-based probe fluorescence polarization; inhibition, % at 2.79 µM; 3,300 tested, 42% active; AID 687036;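 active = mean inhibition across replicates above the hit cutoff derived for the earlier primary screen, cut at about 22% in these data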
* marks the source's active call; other numbers are inactive results; x = no result shown. An excerpt weighted towards active compounds, which were near 3.3% of everything screened.

SMILES	LEDGF integ inh	TDP2 absorb	SIAE primary	MBD2 inh	UHRF1 binding	PRMT1 inh	PRMT1 inh conf
Cc1c(Cl)cccc1NC(=O)CSc1sc2c(O)cc(=O)[nH]c2c1C#N	9.9	-6.8	-17.0	-0.8	6.5	1.0	x
Cc1ccc(NC(=O)Cn2c(O)c(N=NS(=O)(=O)c3ccc(C)cc3)c3ccccc32)cc1	3.2	-2.3	-2.0	-4.5	-2.2	29.4*	23.0*
O=C(Nc1ccc(Oc2ccccc2)cc1)C1CCN(c2nnc(-n3cccc3)s2)CC1	2.1	-12.1	2.0	0.5	-2.0	2.9	x
COc1ccccc1N(C(C)=O)C1=C(Cl)C(=O)c2ccccc2C1=O	2.1	23.4	6.4	-5.1	6.7	94.5*	88.6*
CN(C)c1ccc(C(=S)N2CCN(Cc3ccccc3)CC2)cc1	-1.5	7.5	1.9	2.7	-1.4	55.2*	64.2*
c1ccc(Cc2ccc(OCCN3CCOCC3)cc2)cc1	-3.0	0.3	-9.3	3.0	1.9	1.0	x
CSc1ccccc1NC(=O)CN(C)Cc1c(O)ccc2ccccc12	5.9	-18.6	-8.2	2.6	1.7	38.8*	30.2*
Cc1ccc(S(=O)(=O)N2CCC(C(=O)NCc3cccs3)CC2)cc1	2.7	10.1	-6.8	-2.9	-3.0	1.1	x
O=C1C2C3C=CC(CNS(=O)(=O)c4ccccc4[N+](=O)[O-])(O3)C2C(=O)N1c1ccccc1 (stereo not given)	-0.5	-2.1	1.2	-2.1	1.5	75.8*	42.1*
COCCN=c1scc(-c2ccc3c(c2)NC(=O)CO3)n1/N=C(\C)c1ccc(O)cc1	0.0	-2.8	11.1	1.1	-2.4	-3.9	x
Cc1ccccc1C(=O)NNC(=S)NC(=O)COc1ccccc1	3.4	-14.1	6.8	3.2	4.8	43.8*	9.1
O=S(=O)(CCSc1ccccn1)c1nc2ccccc2s1	2.7	21.4	-1.4	2.0	-7.3	25.9*	13.2
Oc1ccc(C(=S)N2CCN(c3cccc(Cl)c3)CC2)cc1	-6.7	-11.6	0.1	2.4	8.1	29.4*	3.1
Oc1ccc(Cl)cc1C=Nc1ccccc1Br	3.2	4.5	-6.5	-7.8	0.8	-2.1	x
Cc1cc(-c2nnc(CCC(=O)NCC(C)c3ccccc3)o2)no1 (stereo not given)	0.3	-10.0	-3.9	-0.5	1.2	-2.8	x
O=C(O)Cc1sc(Nc2ccc(F)cc2)nc1-c1cccs1	4.7	-6.6	-51.2	-4.3	-1.2	31.4*	2.5
Cc1cc(C(=O)c2ccccc2)cc(C)c1O	-2.8	1.1	-1.7	-2.9	-0.4	-2.4	x
Cc1ccc(C(=O)CSC2=C(C#N)C(c3ccco3)C3=C(CCCC3=O)N2)cc1 (stereo not given)	-1.6	-12.5	-12.1	1.9	5.2	21.1	x
COc1ccc(C(=O)Nc2ccccc2C(=O)NCCN2CCOCC2)cc1OC	-0.8	11.9	9.5	9.4	-2.4	25.5*	-1.6
COc1cccc(-c2noc(-c3cccnc3)n2)c1	1.4	-7.5	-3.4	-3.4	-3.6	-1.4	x
O=C1C=CC(=O)N1CCNc1ncc(C(F)(F)F)cc1Cl	-1.5	-8.3	3.6	6.2	-1.1	92.0*	89.7*
CCCN1CNC(=S)N(CC2CCCO2)C1 (stereo not given)	-3.6	-4.1	1.4	6.4	3.2	66.5*	-4.2
CC(=O)OCCNc1cc(Sc2nc3ccccc3[nH]2)c2nonc2c1[N+](=O)[O-]	-2.8	2.8	-6.2	-5.2	-10.3	91.6*	52.5*
Cc1ccc(-c2nc3ncccn3c2NC(=O)c2ccc(F)cc2)cc1	-2.0	12.3	4.3	0.6	-3.8	0.9	x
CCOC(=O)c1ccc(NC(=O)CCC(=O)NCc2ccco2)cc1	1.1	-8.5	5.5	5.3	2.9	-0.8	x
